Test results from ChEMBL document CHEMBL1137758, “Biphenyl C-cyclopropylalkylamides: New scaffolds for targeting estrogen receptor beta” (Bioorg Med Chem Lett, 2009).
Activity calls are given as the source filed them. The rule behind the calls is not given here.

What was measured:
MCF7 [1] = assay: Cytotoxicity against estradiol-stimulated human MCF7 cells expressing ERalpha and ERbeta at 25 uM after 6 days by MTS assay; assay type: functional, cell-based
In short: (§1)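 MCF-7 cells (an earlier passage expressing ERα and ERβ, or the later-passage ATCC variant expressing only ERα) were seeded at 4×10^3 cells/well in phenol red-free RPMI-1640 with 10% charcoal-dextran stripped FBS and left to adhere overnight. […] MTS/PMS read-out was A490 minus A630 after 2 h. Day-0 cells were set to 0% growth and E2-stimulated day-6 growth to 100%.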

MCF7 [2] = assay: Cytotoxicity against estradiol-stimulated human MCF7 cells expressing ERalpha at 25 uM after 6 days by MTS assay; assay type: functional, cell-based; in short: as §1
Estrogen receptor beta [3] = target: T1, Estrogen receptor beta (Homo sapiens, UniProt Q92731); assay: Displacement of fluorescein-labeled estradiol from human recombinant ERbeta by fluorescence polarization assay
In short: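 ER (15 nM) was incubated with Fluormone ES2 (1 nM) and serially diluted compound in DMSO (1% v/v) in duplicate. Polarization was read after 2 h (ex 485/em 530 nm). […] Values are means of three experiments.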

MCF7 [4] = assay: cells; conditions: Homo sapiens, MCF7, 144 h
MDA-MB-231 [5] = assay: Growth inhibition of estrogen receptor deficient human MDA-MB-231 cells at 3.2 nM to 50 uM after 72 hrs by MTS assay; assay type: functional, cell-based
In short: (§2)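 Cells were plated at 1×10^3 cells/well in phenol red-free RPMI-1640 with 10% FBS and left to adhere 72 h. Agents were given over 3.2 nM to 50 µM for 72 h. Cell density was read by MTS dye reduction, A490 with A630 background subtracted.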

MDA-MB-231 [6] = assay: Cytotoxicity against estrogen receptor deficient human MDA-MB-231 cells at 25 uM after 72 hrs by MTS assay; assay type: functional, cell-based; in short: as §2
Estrogen receptor = target: T2, Estrogen receptor (Homo sapiens, UniProt P03372); assay: Displacement of fluorescein-labeled estradiol from human recombinant ERalpha by fluorescence polarization assay
T2 sequence (P03372 whole entry): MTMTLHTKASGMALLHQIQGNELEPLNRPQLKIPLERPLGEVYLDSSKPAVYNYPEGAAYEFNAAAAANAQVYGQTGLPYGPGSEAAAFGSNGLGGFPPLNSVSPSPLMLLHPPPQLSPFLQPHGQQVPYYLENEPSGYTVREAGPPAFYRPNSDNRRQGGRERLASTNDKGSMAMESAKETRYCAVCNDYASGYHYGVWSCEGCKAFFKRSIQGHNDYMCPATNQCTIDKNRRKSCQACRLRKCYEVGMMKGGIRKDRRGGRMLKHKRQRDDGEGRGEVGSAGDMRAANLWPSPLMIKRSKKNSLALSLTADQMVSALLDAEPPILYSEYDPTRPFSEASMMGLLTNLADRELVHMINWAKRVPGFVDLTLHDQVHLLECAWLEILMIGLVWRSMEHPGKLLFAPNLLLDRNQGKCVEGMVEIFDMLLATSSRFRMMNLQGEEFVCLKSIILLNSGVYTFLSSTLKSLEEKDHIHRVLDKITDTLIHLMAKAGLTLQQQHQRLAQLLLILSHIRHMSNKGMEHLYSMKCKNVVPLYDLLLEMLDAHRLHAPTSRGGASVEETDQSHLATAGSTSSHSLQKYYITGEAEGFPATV

[7] = Selectivity for ERalpha over ERbeta
MCF7 [8] = assay: cells; conditions: Homo sapiens, MCF7, 144 h; remark: listed apart in the source
[9] = Selectivity for ERbeta over ERalpha
[10] = target: T3, Estrogen receptor (Homo sapiens) (UniProt P03372); assay: Displacement of fluorescein-labeled estradiol from human recombinant ERalpha at 1 uM by fluorescence polarization assay
T3 sequence (whole entry): T2 sequence (P03372 whole entry)

Estrogen receptor beta [11] = target: T1, Estrogen receptor beta; assay: Displacement of fluorescein-labeled estradiol from human recombinant ERbeta at 1 uM by fluorescence polarization assay
[12] = target: T3, Estrogen receptor (Homo sapiens); assay: Displacement of fluorescein-labeled estradiol from human recombinant ERalpha at 0.2 uM by fluorescence polarization assay
Estrogen receptor beta [13] = target: T1, Estrogen receptor beta; assay: Displacement of fluorescein-labeled estradiol from human recombinant ERbeta at 5 uM by fluorescence polarization assay
[14] = target: T3, Estrogen receptor (Homo sapiens); assay: Displacement of fluorescein-labeled estradiol from human recombinant ERalpha at 5 uM by fluorescence polarization assay
Estrogen receptor beta [15] = target: T1, Estrogen receptor beta; assay: Displacement of fluorescein-labeled estradiol from human recombinant ERbeta at 0.2 uM by fluorescence polarization assay

T1 sequence (Q92731 whole entry): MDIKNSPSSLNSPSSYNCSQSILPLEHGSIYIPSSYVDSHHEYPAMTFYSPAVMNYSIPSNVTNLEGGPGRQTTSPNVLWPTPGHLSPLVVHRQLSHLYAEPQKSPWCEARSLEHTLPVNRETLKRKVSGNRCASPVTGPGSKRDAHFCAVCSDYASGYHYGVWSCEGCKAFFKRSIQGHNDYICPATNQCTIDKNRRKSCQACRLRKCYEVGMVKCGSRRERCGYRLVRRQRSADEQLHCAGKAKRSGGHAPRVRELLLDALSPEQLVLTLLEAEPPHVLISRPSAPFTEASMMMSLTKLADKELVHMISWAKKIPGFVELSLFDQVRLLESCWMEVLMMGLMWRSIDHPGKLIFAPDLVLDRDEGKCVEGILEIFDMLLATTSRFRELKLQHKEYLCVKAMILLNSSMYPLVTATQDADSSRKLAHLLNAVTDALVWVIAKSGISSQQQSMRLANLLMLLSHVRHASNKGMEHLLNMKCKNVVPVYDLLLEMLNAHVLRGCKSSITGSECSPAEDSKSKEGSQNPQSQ

| Activity [10] [%] | Activity (Estrogen receptor beta [11]) [%] | Activity [12] [%] | Activity (Estrogen receptor beta [13]) [%] | Activity [14] [%] | Activity (Estrogen receptor beta [15]) [%] | SMILES | other results |
| --- | --- | --- | --- | --- | --- | --- | --- |
| – | – | – | – | – | – | CCCC[C@@H]1C[C@H]1[C@@H](NC(=O)c1ccccc1)c1ccc(-c2ccc(O)cc2)cc1F (relative stereo) | Activity (MCF7 [1]): Active; Activity (MCF7 [2]): Active; IC50 (Estrogen receptor beta [3]): 2050 nM; GI50 (MCF7 [4]): 4100 nM; growth inhibition (GI) (MDA-MB-231 [5]): inactive; Activity (MDA-MB-231 [6]): Active; IC50 (Estrogen receptor; read-out: IC50): > 100000 nM |
| – | – | – | – | – | – | CCCc1c(-c2ccc(O)cc2)nn(-c2ccc(O)cc2)c1-c1ccc(O)cc1 | fold change (FC) [7]: 410 |
| – | – | – | – | – | – | CCCC[C@@H]1C[C@H]1[C@@H](N)c1ccc(-c2ccc(O)cc2)cc1F.Cl (relative stereo) | Activity (MCF7 [1]): Active; GI50 (MCF7 [8]): 51700 nM; Activity (MCF7 [2]): Active; IC50 (Estrogen receptor beta [3]): 15000 nM; GI50 (MCF7 [4]): 1200 nM; growth inhibition (GI) (MDA-MB-231 [5]): inactive; Activity (MDA-MB-231 [6]): Active; IC50 (Estrogen receptor): Not Active |
| – | – | – | – | – | – | O/N=C/c1ccc(-c2ccc(O)cc2)cc1F | IC50 (Estrogen receptor beta [3]): 32.3 nM; fold change (FC) [9]: 11; IC50 (Estrogen receptor; read-out: IC50): 795 nM |
| – | – | – | – | – | – | Cc1cc(-c2ccc(O)c(F)c2)ccc1/C=N/O | fold change (FC) [9]: 43 |
| 92 | 32 | 61 | 40 | 98 | 15 | CCC/C=C(\CCC)[C@@H](NS(=O)(=O)c1ccccc1Cl)c1ccc(C(=O)OC)cc1 | – |
| 31 | 12 | 43 | 19 | 73 | 9 | CCC/C=C(\CCC)[C@@H](NC(=O)c1cccs1)c1ccc(C(F)(F)F)cc1 | – |
| 65 | 16 | 55 | 27 | 79 | 8 | CCC/C=C(\CCC)[C@@H](NP(=O)(c1ccccc1)c1ccccc1)c1ccc(C(F)(F)F)cc1 | – |
| 39 | -4 | 48 | 17 | 56 | -3 | CCC/C=C(\CCC)[C@@H](NS(C)(=O)=O)c1ccccc1 | – |
| 66 | 10 | 70 | 30 | 102 | 13 | CCC/C=C(\CCC)[C@@H](NS(=O)(=O)c1ccccc1)c1ccc(C(F)(F)F)cc1 | – |
| 21 | -7 | -61 | 3 | 27 | -8 | C=C(CCCC)[C@@H](NC(=O)c1ccc(C(F)(F)F)cc1)c1ccccc1 | – |
| 58 | 14 | 50 | 13 | 79 | 8 | CCCC[C@@H]1C[C@H]1C(NC(=O)c1cccs1)c1ccc(C(F)(F)F)cc1 (single isomer, unassigned) | – |
| 70 | 3 | 58 | 9 | 67 | 2 | C=C(CCCC)[C@@H](NC(=O)c1ccccc1)c1ccccc1 | – |
| 20 | -6 | 29 | -3 | 1 | -7 | CCCCCC/C=C(\C)[C@@H](NC(=O)c1ccc(C(F)(F)F)cc1)c1ccc(-c2ccccc2)cc1 | – |
| 29 | -2 | -111 | 6 | 41 | -3 | C=C(CCCC)[C@@H](NC(=O)c1ccco1)c1ccccc1 | – |
| 73 | 13 | 48 | 31 | 86 | 5 | CCC/C=C(\CCC)[C@@H](NC(=O)c1cccs1)c1ccc(C(=O)OC)cc1 | – |
| 74 | 18 | 52 | 22 | 91 | 28 | CCCC[C@@H]1C[C@H]1[C@@H](NS(=O)(=O)c1cccc2cccnc12)c1ccc(-c2ccccc2)cc1 | – |
| 39 | -4 | 40 | 7 | 56 | -2 | CCCC[C@@H]1C[C@H]1[C@@H](NC(=O)C(C)(C)C)c1ccc(C(F)(F)F)cc1 | – |
| 22 | -2 | 3 | 13 | 48 | -11 | CCC/C=C(\CCC)[C@@H](NC(=O)Cc1ccccc1)c1ccc(C(=O)OC)cc1 | – |
| 44 | -4 | 32 | 6 | 48 | -8 | CCCCCC/C=C(\C)[C@@H](NC(=O)c1cccnc1)c1ccc(-c2ccccc2)cc1 | – |
| 58 | -4 | 36 | 15 | 76 | -4 | CCC/C=C(\CCC)[C@@H](NC(=O)c1ccco1)c1ccc(C(=O)OC)cc1 | – |
| 35 | 2 | -33 | 8 | 46 | 0 | C=C(CCCC)[C@@H](NC(=O)c1ccc(-c2ccccc2)cc1)c1ccccc1 | – |
| 52 | 28 | 0 | 11 | 78 | 1 | CCC/C=C(\CCC)[C@@H](NC(=O)c1ccccc1)c1ccc(C(=O)OC)cc1 | – |
| – | – | – | – | – | – | O=C(c1ccc(OCCN2CCCCC2)cc1)c1c(-c2ccc(O)cc2)sc2cc(O)ccc12 | Activity (MCF7 [1]): Active; Activity (MCF7 [2]): Active; growth inhibition (GI) (MDA-MB-231 [5]): inactive; Activity (MDA-MB-231 [6]): Active |
| 33 | 8 | 39 | 32 | 92 | 5 | CCC/C=C(\CCC)[C@@H](NS(=O)(=O)c1cccs1)c1ccc(C(=O)OC)cc1 | – |
| 56 | 6 | 51 | 17 | 82 | 8 | CCC/C=C(\CCC)[C@@H](NC(=O)c1ccccc1)c1ccccc1 | – |

| SMILES | Activity [10] [%] | Activity (Estrogen receptor beta [11]) [%] | Activity [12] [%] | Activity (Estrogen receptor beta [13]) [%] | Activity [14] [%] | Activity (Estrogen receptor beta [15]) [%] | other results |
| --- | --- | --- | --- | --- | --- | --- | --- |
| CCC/C=C(\CCC)[C@@H](NP(=O)(c1ccccc1)c1ccccc1)c1ccccc1 | 25 | 9 | 47 | 14 | 72 | 6 | – |
